ChEMBL document CHEMBL1130116, “Synthesis and antimetastatic activity of L-iduronic acid-type 1-N-iminosugars” (1997)

Assays:
[1] = organism: Mus musculus; assay: % inhibition of metastasis at 103 uM in mice; format: functional
Summary of the method: (§1)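 B16 BL6 cells (3×10^5) were precultured 24 h in DMEM/FBS (37 °C, 5% CO2), then exposed to compound for 72 or 24 h. Cells were detached with 0.05% trypsin/0.02% EDTA, and 1×10^5 cells in 0.1 mL cation-free DPBS were injected into the tail vein of female BDF1 mice (7 weeks, five per group).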

[2] = organism: Mus musculus; assay: % inhibition of metastasis at 34 uM in mice; format: functional; summary of the method: as §1
[3] = organism: Mus musculus; assay: % inhibition of metastasis at 172 uM in mice; format: functional; summary of the method: as §1
[4] = organism: Mus musculus; assay: Number of tumor nodules at 103 uM of compound in mice(Range 136-64 ); format: functional; summary of the method: as §1
[5] = organism: Mus musculus; assay: Number of tumor nodules at 34 uM of compound in mice(Range 169-115 ); format: functional; summary of the method: as §1
[6] = organism: Mus musculus; assay: Cell growth at 34 MicroM concentration in mice; format: functional
Summary of the method: (§2)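 B16 BL6 cells (3×10^5) were precultured 24 h in DMEM/FBS at 37 °C, 5% CO2, then incubated with or without compound for 72 or 24 h under the same conditions. After 0.05% trypsin/0.02% EDTA release, cells were suspended in 1 mL divalent cation-free DPBS and reported as cells per mL before tail-vein injection into BDF1 mice.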

[7] = organism: Mus musculus; assay: Cell growth at 103 uM concentration in mice; format: functional; summary of the method: as §2
[8] = organism: Mus musculus; assay: Number of tumor nodules at 172 uM of compound in mice(Range 136-84 ); format: functional; summary of the method: as §1
[9] = organism: Mus musculus; assay: Cell growth at 172 uM concentration in mice; format: functional; summary of the method: as §2
[10] = organism: Mus musculus; assay: Cell growth at 34 uM concentration in mice; format: functional; summary of the method: as §2
[11] = organism: Mus musculus; assay: Number of tumor nodules at 172 uM of compound in mice(Range 118-23); format: functional; summary of the method: as §1
[12] = organism: Mus musculus; assay: Number of tumor nodules at 103 uM of compound in mice(Range 160-114 ); format: functional; summary of the method: as §1
[13] = organism: Mus musculus; assay: Number of tumor nodules at 34 uM of compound in mice(Range 165-133 ); format: functional; summary of the method: as §1
[14] = organism: Mus musculus; assay: Number of tumor nodules at 29 uM of compound in mice(Range 200-270 ); format: functional; summary of the method: as §1
[15] = organism: Mus musculus; assay: Cell growth at 29 MicroM concentration in mice; format: functional; summary of the method: as §2
[16] = organism: Mus musculus; assay: % inhibition of metastasis at 87 uM in mice; format: functional; summary of the method: as §1
[17] = organism: Mus musculus; assay: Cell growth at 87 uM concentration in mice; format: functional; summary of the method: as §2
[18] = organism: Mus musculus; assay: % inhibition of metastasis at 145 uM in mice; format: functional; summary of the method: as §1
[19] = organism: Mus musculus; assay: Number of tumor nodules at 87 uM of compound in mice(Range 122-237 ); format: functional; summary of the method: as §1
[20] = organism: Mus musculus; assay: Cell growth at 145 uM concentration in mice; format: functional; summary of the method: as §2
[21] = organism: Mus musculus; assay: % inhibition of metastasis at 29 uM in mice; format: functional; summary of the method: as §1
[22] = organism: Mus musculus; assay: Number of tumor nodules at 145 uM of compound in mice(Range 5-97 ); format: functional; summary of the method: as §1
[23] = organism: Mus musculus; assay: Cell growth at 129 uM concentration in mice; format: functional; summary of the method: as §2
[24] = test system: B16; assay: Compound was tested in vitro, for inhibitory effect on B16BL6 cell invasion, by incubating with 129 uM of compound for 4 hr; format: functional, Mus musculus
Summary of the method: (§3)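 B16 BL6 cells were cultured with compound for 72 or 24 h at 37 °C, then lifted with 0.08% sodium citrate (10 min, 37 °C), washed twice and resuspended at 1×10^6/mL in RPMI 1640 + 0.1% BSA. 100 μL went onto filters coated with 5 μg Matrigel then 10 μg laminin, with the same medium below. Incubation was 3 or 4 h at 37 °C, 5% CO2. Filters were wiped, methanol-fixed and hematoxylin-stained; invaded cells were counted in five 0.3 mm² fields (200×). Triplicates, mean ± SD; % inhibition is versus untreated cells.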

[25] = test system: B16; assay: Compound was tested in vitro, for inhibitory effect on B16BL6 cell invasion, by incubating with 258 uM of compound for 4 hr; format: functional, Mus musculus; summary of the method: as §3
[26] = test system: B16; assay: Number of cells invaded in cell invasion assay by incubating with 129 uM of compound for 4 hr; format: functional, Mus musculus; summary of the method: as §3
[27] = organism: Mus musculus; assay: Number of tumor nodules at 78 uM of compound in mice(Range 89-120 ); format: functional; summary of the method: as §1
[28] = organism: Mus musculus; assay: % inhibition of metastasis at 26 uM in mice; format: functional; summary of the method: as §1
[29] = organism: Mus musculus; assay: % inhibition of metastasis at 129 uM in mice; format: functional; summary of the method: as §1
[30] = organism: Mus musculus; assay: Cell growth at 78 uM concentration in mice; format: functional; summary of the method: as §2
[31] = organism: Mus musculus; assay: Number of tumor nodules at 26 uM of compound in mice(Range 148-276 ); format: functional; summary of the method: as §1
[32] = test system: B16; assay: Compound was tested in vitro, for inhibitory effect on B16BL6 cell invasion, by incubating with 518 uM of compound for 4 hr; format: functional, Mus musculus; summary of the method: as §3
[33] = test system: B16; assay: Number of cells invaded in cell invasion assay by incubating with 518 uM of compound for 4 hr; format: functional, Mus musculus; summary of the method: as §3
[34] = organism: Mus musculus; assay: % inhibition of metastasis at 78 uM in mice; format: functional; summary of the method: as §1
[35] = organism: Mus musculus; assay: Cell growth at 26 uM concentration of the compound; format: functional; summary of the method: as §2
[36] = organism: Mus musculus; assay: Number of tumor nodules at 129 uM of compound in mice(Range 13-87 ); format: functional; summary of the method: as §1
[37] = test system: B16; assay: Number of cells invaded in cell invasion assay by incubating with 258 uM of compound for 4 hr; format: functional, Mus musculus; summary of the method: as §3
[38] = organism: Mus musculus; assay: % inhibition of metastasis at 150 uM in mice; format: functional; summary of the method: as §1
[39] = organism: Mus musculus; assay: Cell growth at 90 uM concentration in mice; format: functional; summary of the method: as §2
[40] = organism: Mus musculus; assay: Cell growth at 30 uM concentration in mice; format: functional; summary of the method: as §2
[41] = organism: Mus musculus; assay: Cell growth at 150 uM concentration in mice; format: functional; summary of the method: as §2
[42] = test system: B16; assay: Compound was tested in vitro, for inhibitory effect on B16BL6 cell invasion, by incubating with 580 uM of compound for 3 hr; format: functional, Mus musculus; summary of the method: as §3
[43] = test system: B16; assay: Number of cells invaded in cell invasion assay by incubating with 580 uM of compound for 3 hr; format: functional, Mus musculus; summary of the method: as §3
[44] = organism: Mus musculus; assay: % inhibition of metastasis at 90 uM in mice; format: functional; summary of the method: as §1
[45] = organism: Mus musculus; assay: Number of tumor nodules at 90 uM of compound in mice(Range 20-7 ); format: functional; summary of the method: as §1
[46] = organism: Mus musculus; assay: Number of tumor nodules at 150 uM of compound in mice(Range 9-1 ); format: functional; summary of the method: as §1
[47] = organism: Mus musculus; assay: % inhibition of metastasis at 30 uM in mice; format: functional; summary of the method: as §1
[48] = test system: B16; assay: Compound was tested in vitro, for inhibitory effect on B16BL6 cell invasion, by incubating with 870 uM of compound for 3 hr; format: functional, Mus musculus; summary of the method: as §3
[49] = organism: Mus musculus; assay: Number of tumor nodules at 30 uM of compound in mice(Range 129-54 ); format: functional; summary of the method: as §1
[50] = test system: B16; assay: Number of cells invaded in cell invasion assay by incubating with 870 uM of compound for 3 hr; format: functional, Mus musculus; summary of the method: as §3

CC(=O)N[C@H]1NC[C@@H](C(=O)O)[C@H](N)[C@@H]1O
Inhibition [1]: 26.6%
Inhibition [2]: 1.4%
Inhibition [3]: 30.9%
No. of lung metastasis [4]: 108.8
No. of lung metastasis [5]: 145.2
No. of cells [6]: 1.6e+07 mL
No. of cells [7]: 2.1e+07 mL
No. of lung metastasis [8]: 101.6
No. of cells [9]: 1.6e+07 mL

CC(=O)N[C@H]1NC[C@@H](C(=O)O)[C@H](N)[C@H]1O
Inhibition [1]: 12.1%
Inhibition [2]: 0%
Inhibition [3]: 44.3%
No. of cells [10]: 1.4e+07 mL
No. of lung metastasis [11]: 82
No. of cells [7]: 1.4e+07 mL
No. of cells [9]: 1.8e+07 mL
No. of lung metastasis [12]: 129.4
No. of lung metastasis [13]: 147.2

NC1C(C(=O)O)CNC(NC(=O)C(F)(F)F)C1O (stereo not given)
No. of lung metastasis [14]: 245.4
No. of cells [15]: 1.6e+06 mL
Inhibition [16]: 38.1%
No. of cells [17]: 1.6e+06 mL
Inhibition [18]: 75.5%
No. of lung metastasis [19]: 157.8
No. of cells [20]: 1.4e+06 mL
Inhibition [21]: 3.8%
No. of lung metastasis [22]: 62.4

N=C(N)NC1C(C(=O)O)CNC(NC(=O)C(F)(F)F)C1O (stereo not given)
No. of cells [23]: 1.5e+06 mL
Inhibition [24]: 61.1%
Inhibition [25]: 44.4%
No. of invaded cells [26]: 0.9
No. of lung metastasis [27]: 105.6
Inhibition [28]: 14.1%
Inhibition [29]: 81%
No. of cells [30]: 1.3e+06 mL
No. of lung metastasis [31]: 219
Inhibition [32]: 63.9%
No. of invaded cells [33]: 0.9
Inhibition [34]: 58.8%
No. of cells [35]: 1.9e+06 mL
No. of lung metastasis [36]: 48.4
No. of invaded cells [37]: 1.3

CC(=O)NC1NCC(C(=O)O)C(N=C(N)N)C1O (stereo not given)
Inhibition [38]: 97%
No. of cells [39]: 1.7e+07 mL
No. of cells [40]: 1.9e+07 mL
No. of cells [41]: 1.9e+07 mL
Inhibition [42]: 44.8%
No. of invaded cells [43]: 23.7
Inhibition [44]: 91%
No. of lung metastasis [45]: 13.2
No. of lung metastasis [46]: 4.4
Inhibition [47]: 40.1%
Inhibition [48]: 58.9%
No. of lung metastasis [49]: 88.2
No. of invaded cells [50]: 17.7
